Consider 98 molecules from ChEMBL document CHEMBL4513216, “Probing the Open Global Health Chemical Diversity Library for Multistage-Active Starting Points for Next-Generation Antimalarials” (ACS Infect Dis, 2020).

This data set is described as follows: Toxicity liver stage against HepG2, at 10uM. In kind it is cell-based. Details: test concentration 10 uM, cell line HepG2-A16-CD81EGFP. The following applies: human, HepG2-A16-CD81EGFP cells; read-out: INHIBITION
The essentials: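 Uninfected HepG2-A16-CD81EGFP cells, 3 × 10^3 per well, 1536-well, plated on prespotted compound at 10 μM final, parasite-free screening media added to match infected plates; puromycin 10 μM positive, DMSO 0.5% negative; run in parallel with 48 h PbLuc assay at 37 °C, 5% CO2; viability by CellTiter-Glo luminescence, normalized to controls.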
`Cn1ncc2c(=O)[nH]c(N3CCCC3c3cccs3)nc21` (stereo not drawn): the cytotoxicity at 10 µM is -0.53%.

For `Cc1cc(CN(C)C(=O)NC2CCS(=O)(=O)C2)no1` (stereo not drawn), the cytotoxicity at 10 µM was -1.61%.

In the case of `CCN1CCC2(CC1)CC(NCc1cccc(C)n1)c1ccccc1O2` (stereo not drawn), the cytotoxicity at 10 µM was -1.46%.

Consider `Cc1ccc(S(=O)(=O)N2CCN(Cc3ccncc3)CC2)c(Cl)c1`, for which the cytotoxicity at 10 µM is -0.147%.

As for `COc1c(C2CCCN2C(=O)Cc2c(C)noc2C)c(C)nn1C` (stereo not drawn), the cytotoxicity at 10 µM was -12.9%.

For the molecule `CC1CCN(C(CNC(=O)Cn2cccn2)c2cccs2)CC1` (stereo not drawn), the cytotoxicity at 10 µM was -16%.

With `COC(=O)c1ccc(Cl)c(CN(C)Cc2ncnn2C)c1`, the cytotoxicity at 10 µM was -7.81%.

For the molecule `Clc1cccc(N[C@H]2CCCN[C@H]2Cc2ccccc2)c1`, the cytotoxicity at 10 µM is 89.4%.

In the case of `Cc1noc(C)c1CN1CCCC1c1nnc2ccccn12` (stereo not drawn), the cytotoxicity at 10 µM is -1.73%.

Turning to `CCc1c(C)nn(CCNC(=O)c2cc(C3CC3)n[nH]2)c1C`, the cytotoxicity at 10 µM was -12.1%.

Regarding `Cc1cc(NS(=O)(=O)c2c[nH]c3ncccc23)no1`, the cytotoxicity at 10 µM was -1.69%.

Turning to `CCn1cnnc1CNC(=O)N1CCC(C)CC1`, the cytotoxicity at 10 µM stood at 2.64%.

In the case of `Cc1ncccc1C(=O)Nc1cccc(Cn2ccccc2=O)c1`, the cytotoxicity at 10 µM is 3.06%.

With `Cc1ccc2c(c1)c(CNC(=O)C1CC(=O)N(CCN(C)C)C1)nn2C` (stereo not drawn), the cytotoxicity at 10 µM amounted to 1.66%.

For the molecule `Cc1ccc(CN2CCc3nnc(COCCN(C)C)n3CC2)o1`, the cytotoxicity at 10 µM is 2.9%.

For `Cc1ccsc1C(=O)N1CC[C@@H](N(C)C)[C@@H]1Cc1cnn(C)c1`, the cytotoxicity at 10 µM was -77.6%.

Turning to `O=C1COC2(CCN(Cc3ccoc3)CC2)CN1`, the cytotoxicity at 10 µM is -11.3%.

As for `O=C(c1cccs1)N1CCC(n2nc(-c3ccco3)ccc2=O)CC1`, the cytotoxicity at 10 µM was -6.62%.

Regarding `COc1c(C)cc(C(C(=O)O)N(C)Cc2ccn[nH]2)cc1C` (stereo not drawn), the cytotoxicity at 10 µM was determined as 2.82%.

Regarding `COc1ccc(-c2cc(C(=O)NCCC(C)C)n(C)n2)cc1`, the cytotoxicity at 10 µM amounted to 0%.

For the molecule `COCc1nc(C(=O)N2CCCC2c2noc(C(C)C)n2)cs1` (stereo not drawn), the cytotoxicity at 10 µM was 0.866%.

With `COc1ccsc1C(=O)N1CCCC(n2cncn2)C1` (stereo not drawn), the cytotoxicity at 10 µM amounted to 4.6%.

With `CN(C)CCn1ccnc1C1CCCN(c2nccc3ccccc23)C1` (stereo not drawn), the cytotoxicity at 10 µM was -7.55%.

On to `COC(=O)c1cc(OCC2CCC2)cc(C(=O)NCC(C)(C)O)c1`, for which the cytotoxicity at 10 µM came to 4.01%.

For `Cc1nccn1Cc1nnc(C2CCCN(c3cnccn3)C2)n1C` (stereo not drawn), the cytotoxicity at 10 µM is 2.73%.

With `O=C(c1cc2ccccc2[nH]1)N1CCCCC1Cn1cccn1` (stereo not drawn), the cytotoxicity at 10 µM came to 1.27%.

In the case of `CCc1nc(C)c(C(=O)NCCNc2cnccn2)s1`, the cytotoxicity at 10 µM was -4.64%.

`Nc1cc(-c2c[nH]nc2C2CCCN2CCCc2ccccc2)ccn1` (stereo not drawn): the cytotoxicity at 10 µM was determined as 3.75%.

For the molecule `COC1(CNC(=O)NCc2ccccc2)CCSC1` (stereo not drawn), the cytotoxicity at 10 µM is -2.42%.

For the molecule `Cc1ccc(C(O)CNCCn2cccn2)cc1C` (stereo not drawn), the cytotoxicity at 10 µM was -6.11%.

Turning to `Cc1nccn1-c1cccc(C2CCCN(C3CCCC3)C2)n1` (stereo not drawn), the cytotoxicity at 10 µM was -12.7%.

Turning to `CNC(=O)CN(C)C(=O)Cc1csc(C(C)C)n1`, the cytotoxicity at 10 µM was -5.07%.

With `Cc1cc(-c2c[nH]nc2C2CCCCN2C(=O)c2ccccc2)on1` (stereo not drawn), the cytotoxicity at 10 µM stood at 7.9%.

For `COCC(=O)N(C)Cc1nc(N2CCCC2)ncc1-c1ccncc1`, the cytotoxicity at 10 µM stood at 12.3%.

As for `Cn1ccc2ccc(C(=O)N3CC[C@@]4(O)CCCC[C@H]4C3)cc21`, the cytotoxicity at 10 µM is -46.6%.

With `Cc1cnc(CNc2c(F)cccc2-n2cccn2)o1`, the cytotoxicity at 10 µM turned out to be 15.6%.

Turning to `Cc1nc(C)c(C(=O)N2CCCC(C(=O)c3nccn3C)C2)s1` (stereo not drawn), the cytotoxicity at 10 µM was determined as 2.3%.

For `COc1cccc(C(=O)N2CCC(Nc3ccc(C)nn3)CC2)c1`, the cytotoxicity at 10 µM is -2.24%.

`CC(C)NC(=O)NC[C@H]1OC[C@@H](NCc2ccccc2O)[C@@H]1O`: the cytotoxicity at 10 µM is -1.69%.

As to `COc1cc(Cl)ccc1C(=O)NCc1n[nH]c(C)n1`, the cytotoxicity at 10 µM was -4.07%.

Consider `Cc1noc(C2(NC(=O)c3cccnc3O)CCCCC2)n1`, for which the cytotoxicity at 10 µM was -9.83%.

On to `Cc1cnn(CCCNC(=O)NC(C)C(=O)Nc2ccccc2)c1` (stereo not drawn), for which the cytotoxicity at 10 µM came to 7.04%.

Consider `Cc1cnn(CCCOc2ccc3c(c2)OCO3)c1`, for which the cytotoxicity at 10 µM was determined as 8.4%.

As for `NC(=O)c1ccc(CN2C(=O)C3(CCNCC3)Nc3ccccc32)cc1`, the cytotoxicity at 10 µM is -6.38%.

For the molecule `CCOC(=O)c1sc(NC(=O)C(C)C)c(C#N)c1C`, the cytotoxicity at 10 µM is -15.9%.

For `c1cncc(COCc2n[nH]c3c2CN(Cc2ccco2)C3)c1`, the cytotoxicity at 10 µM turned out to be 9.01%.

Take `Cn1ncc(N2CCOCC2)c(Cl)c1=O`: the cytotoxicity at 10 µM was -13.8%.

For the molecule `Cc1cc(CN2C[C@@H]3CN(C(=O)c4ccco4)CCO[C@@H]3C2)no1`, the cytotoxicity at 10 µM is -141%.

In the case of `O=C(c1ccco1)N1CCC(n2cc(-c3ccsc3)nn2)CC1`, the cytotoxicity at 10 µM came to 1.41%.

With `CCC(C)NS(=O)(=O)Cc1cccc(NC(=O)C2=CCCC2)c1` (stereo not drawn), the cytotoxicity at 10 µM is -0.217%.

In the case of `CS(=O)(=O)Nc1ccn(Cc2ccc(Cl)cc2)n1`, the cytotoxicity at 10 µM turned out to be 6.44%.

Regarding `Cc1nc(-c2cn(CCN)nn2)n(-c2ccc(C(F)(F)F)cc2)n1`, the cytotoxicity at 10 µM was -1.77%.

Take `O=C(c1ccccc1O)N1CCN(C(=O)C2CCC2)CC1`: the cytotoxicity at 10 µM is 2.42%.

For the molecule `Cn1cc(CCNCc2cc(Br)c3c(c2)OCO3)cn1`, the cytotoxicity at 10 µM was -18%.

Take `Cc1cc(C)c(CNC(=O)NCC(O)c2ccccc2F)c(=O)[nH]1` (stereo not drawn): the cytotoxicity at 10 µM was -0.185%.

For `COc1ccc(CC(C)Nc2cccc(F)c2)cc1` (stereo not drawn), the cytotoxicity at 10 µM amounted to 5.82%.

For the molecule `Oc1cccc(CNCc2ccc(-n3cncn3)nc2)c1`, the cytotoxicity at 10 µM is 4.01%.

In the case of `CN(c1ncccc1CNC(=O)c1csnn1)C1CCCCC1`, the cytotoxicity at 10 µM is -9.31%.

Consider `CC(C)CC(=O)N1CC[C@@H]2[C@H](CC1)N(S(C)(=O)=O)CCS2(=O)=O`, for which the cytotoxicity at 10 µM is -11.4%.

Consider `Cc1nccn1-c1cc(CNC(=O)C2CCC(=O)N2)ccn1` (stereo not drawn), for which the cytotoxicity at 10 µM is -1.24%.

Turning to `Cc1cccc(C2CCCN(C(=O)CN3CCOC3=O)C2)c1` (stereo not drawn), the cytotoxicity at 10 µM is -2.82%.

Regarding `Cc1ccc(CC(=O)N2CCCCC2c2nc(C)cs2)cn1` (stereo not drawn), the cytotoxicity at 10 µM worked out at 2.6%.

Take `CN(CCO)Cc1cc(Cl)ccc1OCC(O)CN1CCCCCC1` (stereo not drawn): the cytotoxicity at 10 µM is -5.09%.

As to `Cn1cc(N2C(=O)CC[C@@H]3[C@H]2CCN3C(=O)c2cscn2)cn1`, the cytotoxicity at 10 µM was -81.5%.

As for `COCCN1C[C@H]2CN(C(=O)NCc3ccccc3)CCN2C1=O`, the cytotoxicity at 10 µM came out at 2.08%.

In the case of `COCCO[C@H]1CCN(C(=O)c2ccsc2)[C@H]1Cc1ccncc1`, the cytotoxicity at 10 µM was -75.4%.

Take `COCCN(C)CC(=O)N1C[C@@H](NC(C)=O)[C@H](c2ccc(OC)cc2)C1`: the cytotoxicity at 10 µM was determined as 1.45%.

Turning to `COc1ccccc1C1SCC(=O)Nc2c1c(=O)[nH]n2C1CCCCC1` (stereo not drawn), the cytotoxicity at 10 µM is -1.2%.

For `O=C(Cn1cnc(-c2cccs2)cc1=O)Nc1cccnc1`, the cytotoxicity at 10 µM was -3.69%.

For `Cn1c(C2CC2)nc2c1CCN(Cc1nc(-c3ccsc3)no1)C2`, the cytotoxicity at 10 µM worked out at 8.73%.

For `CC(C(=O)Nc1ncccn1)N1CCC(n2ccnc2)CC1` (stereo not drawn), the cytotoxicity at 10 µM is -8.15%.

For the molecule `COc1ccc2c(c1)C(C(=O)N(C)CCCc1cnn(C)c1)CC(=O)N2` (stereo not drawn), the cytotoxicity at 10 µM is -46.9%.

`Cn1cnnc1S(=O)(=O)C1CCN(S(=O)(=O)c2ccccc2F)CC1`: the cytotoxicity at 10 µM is -2.08%.

Turning to `COc1cc(C)nc(N2CCN(C(=O)COCC3CC3)CC2)n1`, the cytotoxicity at 10 µM is -5.92%.

On to `Cc1nn(C)c(C)c1C(C)NCc1ccc(OC(C)C)cc1` (stereo not drawn), for which the cytotoxicity at 10 µM was 15.3%.

On to `CC(C)CN(CC(O)c1ccccc1)C(=O)NC(C)C` (stereo not drawn), for which the cytotoxicity at 10 µM is -3.96%.

As for `Cc1nc(O)cc(CCNC(=O)c2ccccc2N2CCCC2)n1`, the cytotoxicity at 10 µM was determined as 10.4%.

With `COCCN(C)C(=O)NCCc1coc(-c2ccc(C)cc2)n1`, the cytotoxicity at 10 µM stood at 8.13%.

For `CCN(CC)C(=O)c1cc(-c2cccc(Cl)c2)no1`, the cytotoxicity at 10 µM was -8.79%.

On to `Cc1nc([C@@H]2C[C@@H]3CCN(C(=O)c4ccnnc4)C[C@H]3O2)sc1C`, for which the cytotoxicity at 10 µM was determined as 2.68%.

For `COCC1CN(c2ccncn2)Cc2cnn(CC3CCCC3)c21` (stereo not drawn), the cytotoxicity at 10 µM is 4.83%.

For the molecule `O=C(CCn1cncn1)NCC1CCCC1`, the cytotoxicity at 10 µM is -43.1%.

Turning to `Cc1nc(-c2ccc(CC(=O)N3CCNC(=O)C3)cc2)cs1`, the cytotoxicity at 10 µM was 6.14%.

In the case of `O=C(COCc1ccccc1)N1CCCC1c1noc(C2CC2)n1` (stereo not drawn), the cytotoxicity at 10 µM was -1.98%.

`O=C(NCc1cccs1)NCC(O)c1ccoc1` (stereo not drawn): the cytotoxicity at 10 µM was -11.9%.

For the molecule `CS(=O)(=O)NCC1CCCCN1Cc1cccc(C#N)c1` (stereo not drawn), the cytotoxicity at 10 µM amounted to 0.528%.

Regarding `O=C(CCc1nc2ccccc2[nH]1)N1CCCC(n2cccn2)C1` (stereo not drawn), the cytotoxicity at 10 µM is -15.9%.

Take `CC(c1ccon1)N(C)Cc1cc(O)c2cc(F)ccc2n1` (stereo not drawn): the cytotoxicity at 10 µM stood at 5.5%.

With `CC(C)N(Cc1ccccc1)C(=O)c1cc(C2CCCN2C)ccn1` (stereo not drawn), the cytotoxicity at 10 µM is -18.7%.

In the case of `Cn1ccnc1CN1CCC(CNS(=O)(=O)c2cccnc2)C1` (stereo not drawn), the cytotoxicity at 10 µM was found to be 6.03%.

For `COc1ccc(Cn2c(CCc3c(C)n[nH]c3C)n[nH]c2=O)cc1`, the cytotoxicity at 10 µM was -144%.

As for `CC(C)c1cc(C(=O)N(C)Cc2cccc3ncccc23)n(C)n1`, the cytotoxicity at 10 µM turned out to be 12.3%.

With `C[S+]([O-])c1nncn1CCc1ccccc1` (stereo not drawn), the cytotoxicity at 10 µM was -12.6%.

Turning to `Cc1ccc(NC(=O)CN(C)C(=O)c2ccc(-n3cccc3)nc2)nc1`, the cytotoxicity at 10 µM was 12.4%.

As to `CC(C)(C)OC(=O)NCCNC(=O)c1ccc2cc[nH]c2c1`, the cytotoxicity at 10 µM is -0.224%.

`Cn1cc(Br)c(C(=O)NCCn2cc(Br)cn2)n1`: the cytotoxicity at 10 µM was -13.3%.

For the molecule `Cc1nc(C)n(CC2CCCN2CCCc2ccccc2)n1` (stereo not drawn), the cytotoxicity at 10 µM is -14.1%.

In the case of `CSCC[C@@H](CO)Nc1nc(-c2ccccn2)nc2c1c(C)nn2C`, the cytotoxicity at 10 µM stood at 2.7%.
